Data from ChEMBL document CHEMBL4396954, “A click chemistry approach for the synthesis of cyclic ureido tethered coumarinyl and 1-aza coumarinyl 1,2,3-triazoles as inhibitors of Mycobacterium tuberculosis H37Rv and their in silico studies” (Bioorg Med Chem, 2019).
≈ marks a conversion by molar mass, not a printed value.

How the values were obtained:
[1] = tested on: Mycobacterium tuberculosis; assay: Antitubercular activity against Mycobacterium tuberculosis H37Rv incubated for 5 days by microplate alamar blue assay; assay type: functional; details: 120 h
In short: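 M. tuberculosis H37Rv grown with compound in microplate Alamar Blue assay; plates sealed and incubated at 37 °C for five days. A 1:1 mix of Alamar Blue reagent and 10% Tween 80 was then added, followed by another 24 h. Blue was scored as no growth and pink as growth. MIC was the lowest concentration preventing blue-to-pink change.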

HEK293 = assay: Cytotoxicity against HEK293 cells assessed as cell viability incubated for 48 hrs by MTT assay; assay type: cell-based; details: Homo sapiens, HEK293, 48 h
In short: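 HEK293 cells seeded in 96-well plates and held overnight at 37 °C, 5% CO2, 95% humidity. Cells were treated with 500, 250, 125, 62.5, 31.25 and 15.625 (units not given) for 48 h, washed twice with phosphate buffer, then given MTT (5 mg/mL stock) for 4 h at 37 °C. Formazan was dissolved in DMSO and absorbance read at 570 nm.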

[2] = Chemical stability of compound in DMF at 5 x 10^-5 M incubated for 24 hrs by spectrometric analysis; assay type: physicochemical; details: 50 µM
In short: (§1)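 Compound stock prepared in DMF, then diluted with DMF or with buffers of pH 6–8 to 5 × 10⁻⁵ M. Samples were kept at room temperature. UV absorption and fluorescence emission spectra were recorded and their patterns compared over 24 h and 72 h.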

[3] = Chemical stability of compound in pH 6 to 8 buffer at 5 x 10^-5 M incubated for 24 hrs by spectrometric analysis; assay type: physicochemical; details: pH 6, 24 h, 50 µM; in short: as §1
[4] = Chemical stability of compound in DMF at 5 x 10^-5 M incubated for 72 hrs by spectrometric analysis; assay type: physicochemical; details: 50 µM; in short: as §1
[5] = Chemical stability of compound in pH 6 to 8 buffer at 5 x 10^-5 M incubated for 72 hrs by spectrometric analysis; assay type: physicochemical; details: pH 6, 72 h, 50 µM; in short: as §1

SMILES | MIC [1] | IC50 (HEK293) | Stability [2] | Stability [3] | Stability [4] | Stability [5]
Cc1ccc2c(Cn3cc(Cn4c(=O)n(Cc5cn(Cc6cc(=O)oc7c(C)c(C)ccc67)nn5)c5ccccc54)nn3)cc(=O)oc2c1C | 2.39 µM (≈ 1.6 µg/mL) | 3.43 mM | Stable | Stable | Unstable | Unstable
NC(=O)c1cnccn1 [PYRAZINAMIDE] | 25.4 µM (≈ 3.12 µg/mL) |  |  |  |  | 
Cc1ccc2c(Cn3cc(Cn4c(C)cc(=O)n(Cc5cn(Cc6cc(=O)oc7cc(C)ccc67)nn5)c4=O)nn3)cc(=O)oc2c1 | 79.1 µM (≈ 50 µg/mL) |  |  |  |  | 
O=c1cc(Cn2cc(Cn3c(=O)n(Cc4cn(Cc5cc(=O)oc6ccc7ccccc7c56)nn4)c4ccccc43)nn2)c2c(ccc3ccccc32)o1 | 8.76 µM (≈ 6.24 µg/mL) | 1.13 mM | Stable | Stable | Unstable | Unstable
Cc1cc(C)c2c(Cn3cc(Cn4cnc5c4c(=O)n(C)c(=O)n5C)nn3)cc(=O)oc2c1 | 111 µM (≈ 49.7 µg/mL) |  |  |  |  | 
Cc1cccc2c(Cn3cc(Cn4cnc5c4c(=O)n(C)c(=O)n5C)nn3)cc(=O)[nH]c12 | 116 µM (≈ 50 µg/mL) | 5.04 mM |  |  |  | 
Cc1ccc2oc(=O)cc(Cn3cc(Cn4cnc5c4c(=O)n(C)c(=O)n5C)nn3)c2c1 | 115 µM (≈ 50 µg/mL) | 1.11 mM |  |  |  | 
Cc1cc(C)c2c(Cn3cc(Cn4c(C)cc(=O)n(Cc5cn(Cc6cc(=O)oc7cc(C)cc(C)c67)nn5)c4=O)nn3)cc(=O)oc2c1 | 75.7 µM (≈ 50 µg/mL) |  |  |  |  | 
COc1ccc2c(Cn3cc(Cn4c(=O)n(Cc5cn(Cc6cc(=O)oc7cc(OC)ccc67)nn5)c5ccccc54)nn3)cc(=O)oc2c1 | 2.37 µM (≈ 1.59 µg/mL) | 4.62 mM | Stable | Stable | Unstable | Unstable
Cc1cc(C)c2c(Cn3cc(Cn4c(=O)n(Cc5cn(Cc6cc(=O)oc7cc(C)cc(C)c67)nn5)c5ccccc54)nn3)cc(=O)oc2c1 | 2.39 µM (≈ 1.6 µg/mL) | 0.943 mM | Stable | Stable | Unstable | Unstable
COc1ccc2oc(=O)cc(Cn3cc(Cn4cnc5c4c(=O)n(C)c(=O)n5C)nn3)c2c1 | 55.6 µM (≈ 25 µg/mL) | 1.38 mM |  |  |  | 
Cc1ccc2oc(=O)cc(Cn3cc(Cn4c(=O)n(Cc5cn(Cc6cc(=O)oc7ccc(C)cc67)nn5)c5ccccc54)nn3)c2c1 | 2.49 µM (≈ 1.6 µg/mL) | 3.58 mM | Stable | Stable | Unstable | Unstable
Cc1cccc2c(Cn3cc(Cn4c(=O)n(Cc5cn(Cc6cc(=O)[nH]c7c(C)cccc67)nn5)c5ccccc54)nn3)cc(=O)[nH]c12 | 2.5 µM (≈ 1.6 µg/mL) | 4.34 mM | Stable | Stable | Unstable | Unstable
O=c1cc(Cn2cc(Cn3c(=O)n(Cc4cn(Cc5cc(=O)[nH]c6ccc(Cl)cc56)nn4)c4ccccc43)nn2)c2cc(Cl)ccc2[nH]1 | 2.35 µM (≈ 1.6 µg/mL) | 12.3 mM | Stable | Stable | Unstable | Unstable
CC(C)c1ccc2oc(=O)cc(Cn3cc(Cn4c(=O)n(Cc5cn(Cc6cc(=O)oc7ccc(C(C)C)cc67)nn5)c5ccccc54)nn3)c2c1 | 2.49 µM (≈ 1.73 µg/mL) | 3.2 mM | Stable | Stable | Unstable | Unstable
COc1ccc2oc(=O)cc(Cn3cc(Cn4c(=O)n(Cc5cn(Cc6cc(=O)oc7ccc(OC)cc67)nn5)c5ccccc54)nn3)c2c1 | 4.64 µM (≈ 3.12 µg/mL) | 4.12 mM | Stable | Stable | Unstable | Unstable
O=c1cc(Cn2cc(Cn3c(=O)n(Cc4cn(Cc5cc(=O)[nH]c6cc(Cl)ccc56)nn4)c4ccccc43)nn2)c2ccc(Cl)cc2[nH]1 | 2.35 µM (≈ 1.6 µg/mL) | 4.57 mM | Stable | Stable | Unstable | Unstable
CN[C@@H]1[C@H](O[C@H]2[C@H](O[C@H]3[C@H](O)[C@@H](O)[C@H](N=C(N)N)[C@@H](O)[C@@H]3N=C(N)N)O[C@@H](C)[C@]2(O)C=O)O[C@@H](CO)[C@H](O)[C@H]1O [STREPTOMYCIN] | 10.7 µM (≈ 6.25 µg/mL) |  |  |  |  | 
COc1ccc2oc(=O)cc(Cn3cc(Cn4c(C)cc(=O)n(Cc5cn(Cc6cc(=O)oc7ccc(OC)cc67)nn5)c4=O)nn3)c2c1 | 75.2 µM (≈ 50 µg/mL) | 1.52 mM |  |  |  | 
O=C(O)c1cn(C2CC2)c2cc(N3CCNCC3)c(F)cc2c1=O [CIPROFLOXACIN] | 9.43 µM (≈ 3.12 µg/mL) |  |  |  |  | 
O=c1cc(Cn2cc(Cn3c(=O)n(Cc4cn(Cc5cc(=O)oc6ccc(Cl)cc56)nn4)c4ccccc43)nn2)c2cc(Cl)ccc2o1 | 18.3 µM (≈ 12.5 µg/mL) |  | Stable | Stable | Unstable | Unstable
O=c1cc(Cn2cc(Cn3c(=O)n(Cc4cn(Cc5cc(=O)[nH]c6ccccc56)nn4)c4ccccc43)nn2)c2ccccc2[nH]1 | 10.2 µM (≈ 6.25 µg/mL) |  | Stable | Stable | Unstable | Unstable
Cc1ccc2c(Cn3cc(Cn4c(=O)n(Cc5cn(Cc6cc(=O)oc7cc(C)ccc67)nn5)c5ccccc54)nn3)cc(=O)oc2c1 | 2.49 µM (≈ 1.6 µg/mL) | 3.52 mM | Stable | Stable | Unstable | Unstable
Cc1ccc2oc(=O)cc(Cn3cc(Cn4c(C)cc(=O)n(Cc5cn(Cc6cc(=O)oc7ccc(C)cc67)nn5)c4=O)nn3)c2c1 | 79.1 µM (≈ 50 µg/mL) | 1.28 mM |  |  |  | 
O=c1cc(Cn2cc(Cn3c(=O)n(Cc4cn(Cc5cc(=O)oc6c5ccc5ccccc56)nn4)c4ccccc43)nn2)c2ccc3ccccc3c2o1 | 2.34 µM (≈ 1.67 µg/mL) | 3.13 mM | Stable | Stable | Unstable | Unstable
Cc1cccc2c(Cn3cc(Cn4c(C)cc(=O)n(Cc5cn(Cc6cc(=O)[nH]c7c(C)cccc67)nn5)c4=O)nn3)cc(=O)[nH]c12 | 79.3 µM (≈ 50 µg/mL) | 1.15 mM |  |  |  | 
